Results from different studies.
Protocols differ between the studies behind these lines.
Target: STE20/SPS1-related proline-alanine-rich protein kinase (STK39, Homo sapiens, UniProt Q9UEW8)

Compound	test	conditions	remaining binding [%]
CN(C)c1nccc(-c2cnc3ncccn23)n1	binding	1 µM	51
C[C@@H](c1ccc(-n2cnc3c(N)ncnc32)cc1)N1CCc2nn(C)c(Cc3ccccc3)c2C1=O	binding, competition with immobilised ligand	0.1 µM	84
CN(c1nccc(-c2cnn3ncccc23)n1)C1CC1	binding	1 µM	100
CNC(=O)[C@@H]1CC[C@@H](n2c(-c3ccc4cnccc4c3)nc3ccc(C(=O)NCc4cccc(C(N)=O)c4)cc32)C1	binding, competition with immobilised ligand	1 µM	100
O=C(NCCCN1CCOCC1)c1ccc(Nc2nccc(-c3cc4ccccc4s3)n2)cc1	binding, competition with immobilised ligand	1 µM	73
O=C(Nc1c[nH]nc1C(=O)NC1CCNCC1)c1cc(F)cc(F)c1	binding, competition with immobilised ligand	1 µM	67
N#CC1(c2ccccn2)CCN(Cc2cc(C(=O)N3CCCC3)c(=O)n3ccccc23)CC1	cell-free assay, competition with immobilised ligand	1 µM	75
Nc1ncc2c(n1)-c1c([nH]c3ccc(C#CC4CC4)cc13)CCCC2	binding, competition with immobilised ligand	1 µM	53
F[C@@H]1CCN(c2nccc(-c3cnn4ncccc34)n2)C1	binding	1 µM	57
COc1cnc(Nc2cccc(S(N)(=O)=O)c2)nc1N1CCN(c2ccccc2)CC1	binding, competition with immobilised ligand	1 µM	75
O=C(NCCCN1CCOCC1)c1ccc(Nc2ncc(Cl)c(-c3ccc(Cl)s3)n2)cc1	binding, competition with immobilised ligand	1 µM	54
COc1cc(-c2cn(C3CCc4ccccc4N(CC(F)(F)F)C3=O)nn2)ccc1-n1ccc(C)n1 (stereo not drawn)	cell-free assay, competition with immobilised ligand	1 µM	98
CN(C)c1nccc(-c2cnn3ncccc23)n1	binding	1 µM	28
Cc1nc(C2CCN(C(=O)c3ccc(OC(F)(F)F)cc3N)CC2)c2ncc(N3CCN(C)CC3)cc2n1	cell-free assay, competition with immobilised ligand	1 µM	100
C[C@@H]1CCN(c2nccc(-c3cnn4ncccc34)n2)C1	binding	1 µM	59
CCCOc1ccc([C@@H]2[C@@H](C(=O)O)[C@H](c3ccc4c(c3)OCO4)CN2CC(=O)Nc2c(CC)cccc2CC)cc1	cell-free assay, competition with immobilised ligand	1 µM	78
O=C(c1ccc(Nc2ncc(Cl)c(-c3cc4ccccc4s3)n2)cc1)N1CCC(N2CCCC2)CC1	binding, competition with immobilised ligand	1 µM	36
O=C(Nc1cccnn1)N1CCC(=Cc2cccc(Oc3ccc(C(F)(F)F)cn3)c2)CC1	cell-free assay, competition with immobilised ligand	1 µM	100
CN(CCCC(F)(F)F)c1nccc(-c2cnn3ncccc23)n1	binding	1 µM	82
Cc1cc(NC(=O)c2cccc(S(F)(F)(F)(F)F)c2)cc(-n2ccn3nc(-c4cccnc4)cc23)c1	cell-free assay, competition with immobilised ligand	1 µM	100
FC(F)(F)Oc1cccc(-c2cnc3ccc(-c4ccncc4)nn23)c1	binding, competition with immobilised ligand	5 µM	83
